According to ChEMBL document CHEMBL3259528, “Exploring 5-nitrofuran derivatives against nosocomial pathogens: synthesis, antimicrobial activity and chemometric analysis” (2014):
In brackets after ≈: the same amount, converted by molar mass. Activity calls are given as the source filed them. No cut-off for these calls is given here.

Legend:
Klebsiella pneumoniae = assay: Antimicrobial activity against Klebsiella pneumoniae ATCC 700603 at 128 uM after 24 to 48 hrs by two-fold broth microdilution method; format: functional, organism-based
Outline: (§1)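 Antibacterial microdilution in CAMH, inoculum 0.5 McFarland diluted in saline/CAMH, 35 °C for 18 h, with further reads at 24 and 48 h. Activity is scored at the maximum tested concentration, 128 µM. Triplicate.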

Enterobacter cloacae = assay: Antimicrobial activity against Enterobacter cloacae ATCC 23355 at 128 uM after 24 to 48 hrs by two-fold broth microdilution method; format: functional, organism-based; outline: as §1
Staphylococcus aureus [1] = assay: Antimicrobial activity against Staphylococcus aureus ATCC 29213 after 24 to 48 hrs by two-fold broth microdilution method; format: functional
Escherichia coli [2] = assay: Antimicrobial activity against Escherichia coli ATCC 25922 after 24 to 48 hrs by two-fold broth microdilution method; format: functional
Candida albicans [3] = assay: Antimicrobial activity against Candida albicans ATCC 537Y after 48 hrs by two-fold broth microdilution method; format: functional
Outline: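 Two-fold serial dilutions in RPMI 1640 per CLSI M27-A2. Stocks in DMSO/RPMI 1:20 v/v. Test range 1.0–64 µM. Inoculum set to 0.5 McFarland, then diluted in saline and RPMI 1640. Plates held at 35 °C for 48 h. MIC is the lowest concentration giving prominent growth reduction. Run in triplicate.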

Serratia marcescens [4] = assay: Antimicrobial activity against Serratia marcescens ATCC 14576 after 24 to 48 hrs by two-fold broth microdilution method; format: functional
Staphylococcus aureus [5] = assay: Antimicrobial activity against Staphylococcus aureus ATCC 29213 after 18 hrs by modified broth microdilution method; format: functional
Outline: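 PGI90, the concentration giving 90% growth inhibition, fitted with an exponential growth curve from at least seven concentrations of the MIC assay. Inhibition % = [(Ac − Ap)/Ac] × 100 from A620 of drug-free control versus drug-treated culture. Checked by a modified broth microdilution (Phase 2).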

Enterococcus faecalis = assay: Antimicrobial activity against Enterococcus faecalis ATCC 29212 after 24 to 48 hrs by two-fold broth microdilution method; format: functional
Escherichia coli [6] = assay: Antimicrobial activity against Escherichia coli ATCC 25922 at 128 uM after 24 to 48 hrs by two-fold broth microdilution method; format: functional, organism-based; outline: as §1
Candida albicans [7] = assay: Antimicrobial activity against Candida albicans ATCC 537Y at 64 uM after 48 hrs by two-fold broth microdilution method; format: functional, organism-based
Outline: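 Single top concentration of the antifungal microdilution: RPMI 1640, inoculum 0.5 McFarland diluted in saline/RPMI, 35 °C for 48 h. Activity is judged at the highest tested level, 64 µM. Run in triplicate.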

Serratia marcescens [8] = assay: Antimicrobial activity against Serratia marcescens ATCC 14576 at 128 uM after 24 to 48 hrs by two-fold broth microdilution method; format: functional, organism-based; outline: as §1
Staphylococcus aureus [9] = assay: Antimicrobial activity against multidrug-resistant Staphylococcus aureus VISA3 […] by two-fold broth microdilution method; format: functional

| Compound | Activity (Klebsiella pneumoniae) | Activity (Enterobacter cloacae) | MIC (Staphylococcus aureus [1]) [µM] | MIC90 (Staphylococcus aureus [1]) [µM] | MIC (Escherichia coli [2]) [µM] | MIC90 (Escherichia coli [2]) [µM] | MIC (Candida albicans [3]) [µM] | MIC90 (Candida albicans [3]) [µM] | MIC (Serratia marcescens [4]) [µM] | MIC90 (Serratia marcescens [4]) [µM] | log(1/MIC>90) (Staphylococcus aureus [5]) | MIC (Enterococcus faecalis) [µM] | MIC90 (Enterococcus faecalis) [µM] | Activity (Escherichia coli [6]) | Activity (Candida albicans [7]) | Activity (Serratia marcescens [8]) | MIC (Staphylococcus aureus [9]) [µM] |
| --- | --- | --- | --- | --- | --- | --- | --- | --- | --- | --- | --- | --- | --- | --- | --- | --- | --- |
| CCOc1ccc(C2=NN(C(C)=O)C(c3ccc([N+](=O)[O-])o3)O2)cc1 (stereo unspecified) | inactive | inactive | 8 (≈ 2.76 µg/mL) | 8.14 (≈ 2.81 µg/mL) | 64 (≈ 22.1 µg/mL) | 78.6 (≈ 27.1 µg/mL) | 8 (≈ 2.76 µg/mL) | 8.39 (≈ 2.9 µg/mL) | 64 (≈ 22.1 µg/mL) | 85.7 (≈ 29.6 µg/mL) | 5.09 |  |  |  |  |  |  |
| CC(=O)N1N=C(c2ccc([N+](=O)[O-])cc2)OC1c1ccc([N+](=O)[O-])o1 (stereo unspecified) | inactive | inactive | 4 (≈ 1.39 µg/mL) | 5.78 (≈ 2 µg/mL) | 32 (≈ 11.1 µg/mL) | 54.6 (≈ 18.9 µg/mL) | 32 (≈ 11.1 µg/mL) | 44.6 (≈ 15.4 µg/mL) | 64 (≈ 22.2 µg/mL) | 90.5 (≈ 31.3 µg/mL) | 5.14 | 32 (≈ 11.1 µg/mL) | 57.3 (≈ 19.8 µg/mL) |  |  |  |  |
| CC(C)(C)c1ccc(C(=O)N/N=C/c2ccc([N+](=O)[O-])o2)cc1 | inactive | inactive | 4 (≈ 1.26 µg/mL) | 5.28 (≈ 1.66 µg/mL) |  |  |  |  |  |  | 5.28 | 32 (≈ 10.1 µg/mL) | 59.8 (≈ 18.9 µg/mL) | inactive | inactive | inactive |  |
| CC(=O)N1N=C(c2ccc(Cl)cc2)OC1c1ccc([N+](=O)[O-])o1 (stereo unspecified) | inactive | inactive | 4 (≈ 1.34 µg/mL) | 5.45 (≈ 1.83 µg/mL) | 64 (≈ 21.5 µg/mL) | 88.7 (≈ 29.8 µg/mL) |  |  |  |  | 5.26 |  |  |  | inactive | inactive | 4 (≈ 1.34 µg/mL) |
| CC(=O)N1N=C(c2ccc(Br)cc2)OC1c1ccc([N+](=O)[O-])o1 (stereo unspecified) | inactive | inactive | 4 (≈ 1.52 µg/mL) | 5.13 (≈ 1.95 µg/mL) |  |  |  |  |  |  | 5.29 |  |  | inactive | inactive | inactive | 8 (≈ 3.04 µg/mL) |
| CN[C@H](CC(C)C)C(=O)N[C@H]1C(=O)N[C@@H](CC(N)=O)C(=O)N[C@H]2C(=O)N[C@H]3C(=O)N[C@H](C(=O)N[C@H](C(=O)O)c4cc(O)cc(O)c4-c4cc3ccc4O)[C@H](O)c3ccc(c(Cl)c3)Oc3cc2cc(c3O[C@@H]2O[C@H](CO)[C@@H](O)[C@H](O)[C@H]2O[C@H]2C[C@](C)(N)[C@H](O)[C@H](C)O2)Oc2ccc(cc2Cl)[C@H]1O [VANCOMYCIN] |  |  | < 20 |  |  |  |  |  |  |  |  |  |  |  |  |  | 2 (≈ 2.9 µg/mL) |
| CCCCc1ccc(C2=NN(C(C)=O)C(c3ccc([N+](=O)[O-])o3)O2)cc1 (stereo unspecified) | inactive | inactive | 16 (≈ 5.72 µg/mL) | 18.5 (≈ 6.6 µg/mL) |  |  |  |  |  |  | 4.73 |  |  | inactive | inactive | inactive |  |
| CCCCc1ccc(C(=O)N/N=C/c2ccc([N+](=O)[O-])o2)cc1 | inactive | inactive | 2 (≈ 0.631 µg/mL) | 1.8 (≈ 0.568 µg/mL) |  |  |  |  |  |  | 5.74 | 32 (≈ 10.1 µg/mL) | 55.9 (≈ 17.6 µg/mL) | inactive | inactive | inactive | 2 (≈ 0.631 µg/mL) |
| CC(=O)N1N=C(c2ccc(Cl)cc2Cl)OC1c1ccc([N+](=O)[O-])o1 (stereo unspecified) | inactive | inactive | 4 (≈ 1.48 µg/mL) | 6.12 (≈ 2.27 µg/mL) | 64 (≈ 23.7 µg/mL) | 86.1 (≈ 31.9 µg/mL) | 32 (≈ 11.8 µg/mL) | 42.2 (≈ 15.6 µg/mL) | 64 (≈ 23.7 µg/mL) | 85.7 (≈ 31.7 µg/mL) | 5.21 | 32 (≈ 11.8 µg/mL) | 31.7 (≈ 11.7 µg/mL) |  |  |  |  |
| O=C(N/N=C/c1ccc([N+](=O)[O-])o1)c1ccc(F)cc1 | inactive | inactive | 2 (≈ 0.554 µg/mL) | 6.64 (≈ 1.84 µg/mL) | 32 (≈ 8.87 µg/mL) | 44.1 (≈ 12.2 µg/mL) | 32 (≈ 8.87 µg/mL) | 57 (≈ 15.8 µg/mL) | 64 (≈ 17.7 µg/mL) | 104 (≈ 28.9 µg/mL) | 5.18 | 64 (≈ 17.7 µg/mL) | 71.2 (≈ 19.7 µg/mL) |  |  |  |  |
| N#Cc1ccc(C(=O)N/N=C/c2ccc([N+](=O)[O-])o2)cc1 | inactive | inactive | 4 (≈ 1.14 µg/mL) | 5.35 (≈ 1.52 µg/mL) | 64 (≈ 18.2 µg/mL) | 97.3 (≈ 27.7 µg/mL) |  |  | 64 (≈ 18.2 µg/mL) | 111 (≈ 31.5 µg/mL) | 5.27 | 32 (≈ 9.1 µg/mL) | 40.4 (≈ 11.5 µg/mL) |  | inactive |  |  |
| CC(=O)N1N=C(c2ccc(C(F)(F)F)cc2)OC1c1ccc([N+](=O)[O-])o1 (stereo unspecified) | inactive | inactive | 4 (≈ 1.48 µg/mL) | 5.6 (≈ 2.07 µg/mL) |  |  |  |  |  |  | 5.25 |  |  | inactive | inactive | inactive | 4 (≈ 1.48 µg/mL) |
| CCCCOc1ccc(C(=O)N/N=C/c2ccc([N+](=O)[O-])o2)cc1 | inactive | inactive | 2 (≈ 0.663 µg/mL) | 4.14 (≈ 1.37 µg/mL) |  |  |  |  |  |  | 5.38 | 16 (≈ 5.3 µg/mL) | 24.1 (≈ 7.97 µg/mL) | inactive | inactive | inactive |  |
| CC(=O)N1N=C(c2ccc(I)cc2)OC1c1ccc([N+](=O)[O-])o1 (stereo unspecified) | inactive | inactive | 4 (≈ 1.71 µg/mL) | 6.29 (≈ 2.69 µg/mL) |  |  |  |  |  |  | 5.13 |  |  | inactive | inactive | inactive |  |
| COc1ccc(C2=NN(C(C)=O)C(c3ccc([N+](=O)[O-])o3)O2)cc1 (stereo unspecified) | inactive | inactive | 8 (≈ 2.65 µg/mL) | 10.9 (≈ 3.6 µg/mL) |  |  |  |  |  |  | 4.96 |  |  | inactive | inactive | inactive |  |
| CCOc1ccc(C(=O)N/N=C/c2ccc([N+](=O)[O-])o2)cc1 | inactive | inactive | 2 (≈ 0.607 µg/mL) | 3.7 (≈ 1.12 µg/mL) |  |  |  |  |  |  | 5.43 | 32 (≈ 9.7 µg/mL) | 34.9 (≈ 10.6 µg/mL) | inactive | inactive | inactive |  |
| CC(=O)N1N=C(c2ccc(Cl)c(Cl)c2)OC1c1ccc([N+](=O)[O-])o1 (stereo unspecified) | inactive | inactive | 4 (≈ 1.48 µg/mL) | 4.63 (≈ 1.71 µg/mL) |  |  |  |  |  |  | 5.33 |  |  | inactive | inactive | inactive | 4 (≈ 1.48 µg/mL) |
